{
  "source": "ChEMBL document CHEMBL3120138",
  "about": "“Glucocorticoid receptor modulators informed by crystallography lead to a new rationale for receptor selectivity, function, and implications for structure-based design” (J Med Chem, 2014)",
  "key": {"[1]": {"biological_target": "T1, Mineralocorticoid receptor (Homo sapiens, UniProt P08235)", "T1 sequence (P08235 whole entry)": "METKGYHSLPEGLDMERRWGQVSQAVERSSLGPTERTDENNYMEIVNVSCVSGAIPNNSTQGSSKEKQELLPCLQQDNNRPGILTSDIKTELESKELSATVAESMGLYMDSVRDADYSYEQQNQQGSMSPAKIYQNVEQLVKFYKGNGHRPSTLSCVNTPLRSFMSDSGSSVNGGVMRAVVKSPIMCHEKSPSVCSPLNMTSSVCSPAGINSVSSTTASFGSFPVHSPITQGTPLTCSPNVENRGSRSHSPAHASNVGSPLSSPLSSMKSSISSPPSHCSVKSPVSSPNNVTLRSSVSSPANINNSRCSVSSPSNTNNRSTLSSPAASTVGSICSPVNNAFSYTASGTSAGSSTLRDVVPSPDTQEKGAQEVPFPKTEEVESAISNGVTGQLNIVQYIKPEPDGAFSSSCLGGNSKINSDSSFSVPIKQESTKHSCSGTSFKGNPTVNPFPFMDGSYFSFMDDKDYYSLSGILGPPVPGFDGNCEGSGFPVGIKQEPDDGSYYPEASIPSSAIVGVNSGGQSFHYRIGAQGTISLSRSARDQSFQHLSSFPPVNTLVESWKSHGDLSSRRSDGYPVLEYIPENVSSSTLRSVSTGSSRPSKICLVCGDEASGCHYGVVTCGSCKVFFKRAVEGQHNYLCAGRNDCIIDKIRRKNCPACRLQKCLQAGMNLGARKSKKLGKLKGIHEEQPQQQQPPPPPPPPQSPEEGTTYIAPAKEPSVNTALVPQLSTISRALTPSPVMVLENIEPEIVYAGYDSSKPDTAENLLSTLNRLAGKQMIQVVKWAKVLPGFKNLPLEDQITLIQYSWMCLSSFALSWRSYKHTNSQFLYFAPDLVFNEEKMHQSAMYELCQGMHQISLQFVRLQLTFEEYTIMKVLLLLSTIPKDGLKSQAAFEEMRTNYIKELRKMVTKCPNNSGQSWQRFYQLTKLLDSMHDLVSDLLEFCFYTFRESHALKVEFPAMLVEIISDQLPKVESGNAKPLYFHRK", "assay": "Displacement of [3H]-aldosterone from human mineralocorticoid receptor expressed in HEK293 cells", "assay_type": "cell-based", "outline": "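Competition binding used lysates of HEK293 cells overexpressing the human receptor. The tracer was ³H-aldosterone for MR and ³H-methyltrienolone for PR. Competitor was tested from 0.01 nM to 10 μM. IC50 was converted to Ki by Cheng–Prusoff. Values are means of at least three experiments, each run in triplicate.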"}, "Rattus norvegicus [2]": {"tested_on": "Rattus norvegicus", "assay": "Antiinflammatory activity in po dosed Sprague-Dawley rat assessed as inhibition of carrageenan-induced paw edema incubated for 2 hrs prior to carrageenan challenge measured after 5 hrs […]", "assay_type": "functional"}, "Rattus norvegicus [3]": {"tested_on": "Rattus norvegicus", "assay": "Antiinflammatory activity in Lewis rat collagen-induced arthritis model assessed as reduction of pannus at 30 mg/kg, po administered for 15 days", "assay_type": "functional, organism-based", "set-up": "dose 30 mg/kg", "outline": "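Female Lewis rats received collagen injected at the tail base, and disease developed over 14 d. Responding rats (groups of n = 10) were then dosed orally once daily for the next 15 d. Ankle/paw diameter was measured throughout the live phase and summarised as AUC. Hindpaw histology was scored blind from 0 (normal) to 5 (vehicle-level). Statistics used Student's t test vs vehicle, p < 0.01.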"}, "[4]": {"assay": "Antiinflammatory activity in human CCD-39SK cells assessed as inhibition of IL-1beta-induced IL-6 production incubated for 60 mins prior to IL-1beta induction measured after 24 hrs", "assay_type": "functional, cell-based", "outline": "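CCD-39SK fibroblasts (20 000/well) were grown in MEM with 2% charcoal/dextran-treated FBS. Cells were pretreated with compound for 60 min, then stimulated with rhIL-1β (1 ng/mL final) for 24 h at 37 °C. IL-6 in clarified supernatant was measured. […] Ten-point half-log dilutions were used, each in triplicate.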"}, "Rattus norvegicus [5]": {"tested_on": "Rattus norvegicus", "assay": "Antiinflammatory activity in po dosed Sprague-Dawley rat assessed as inhibition of carrageenan-induced IL-1beta secretion incubated for 2 hrs prior to carrageenan challenge measured after 5 hrs by ELISA", "assay_type": "functional", "outline": "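Male Sprague-Dawley rats (n = 5/group) were dosed at t = 0, and carrageenan was injected into the rear footpad at 2 h. At 5 h the animals were euthanised and the hindpaws weighed to measure edema. Paw exudate was assayed for IL-1β by ELISA.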"}, "[6]": {"assay": "Oral bioavailability in Sprague-Dawley rat at 3 mg/kg", "assay_type": "ADME, organism-based", "conditions": "in vivo", "outline": "(§1)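 Cannulated male Sprague-Dawley rats, fasted overnight, given a single 3 mpk dose at t = 0. The iv vehicle was 20% microemulsion/80% DI water and the po vehicle CMC/tween in DI water. Plasma was analysed for parent compound by LC/MS-MS, and exposure, half-life, Vd, clearance and bioavailability were calculated.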"}, "[7]": {"assay": "AUC in Sprague-Dawley rat at 3 mg/kg, iv", "assay_type": "ADME, organism-based", "set-up": "dose 3 mg/kg, route intravenous", "conditions": "plasma", "outline": "as §1"}, "[8]": {"assay": "Half life in Lewis rat collagen-induced arthritis model at 3 to 30 mg/kg, po after 15 days", "assay_type": "ADME, organism-based", "set-up": "dose 3-30 mg/kg, route oral", "conditions": "in vivo"}, "[9]": {"biological_target": "T2, Glucocorticoid receptor (Homo sapiens) (UniProt P04150)", "T2 sequence (whole entry)": "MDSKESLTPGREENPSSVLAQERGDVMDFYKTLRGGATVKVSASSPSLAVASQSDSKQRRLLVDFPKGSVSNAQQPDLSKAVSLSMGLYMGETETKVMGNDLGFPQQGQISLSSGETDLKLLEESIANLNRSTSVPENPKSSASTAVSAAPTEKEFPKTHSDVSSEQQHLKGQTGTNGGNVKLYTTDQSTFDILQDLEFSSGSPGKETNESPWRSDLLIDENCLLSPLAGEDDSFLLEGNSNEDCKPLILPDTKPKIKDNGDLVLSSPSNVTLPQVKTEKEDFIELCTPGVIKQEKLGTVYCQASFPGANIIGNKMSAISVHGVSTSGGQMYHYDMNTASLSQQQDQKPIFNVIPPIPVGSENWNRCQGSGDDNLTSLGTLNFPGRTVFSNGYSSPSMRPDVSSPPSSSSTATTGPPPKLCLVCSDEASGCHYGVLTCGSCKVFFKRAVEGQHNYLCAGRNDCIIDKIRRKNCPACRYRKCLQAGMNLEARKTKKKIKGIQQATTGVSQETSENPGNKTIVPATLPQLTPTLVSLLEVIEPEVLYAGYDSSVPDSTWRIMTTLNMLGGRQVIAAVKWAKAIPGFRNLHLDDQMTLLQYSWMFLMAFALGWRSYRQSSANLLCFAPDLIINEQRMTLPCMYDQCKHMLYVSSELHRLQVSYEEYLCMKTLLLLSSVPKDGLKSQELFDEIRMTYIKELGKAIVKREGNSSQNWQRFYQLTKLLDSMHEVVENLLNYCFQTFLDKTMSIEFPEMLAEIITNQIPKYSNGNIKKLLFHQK", "assay": "Transactivation of human glucocorticoid receptor expressed in HEK293 cells at 10 uM after 24 hrs by luciferase reporter gene assay relative to control", "assay_type": "cell-based", "outline": "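HEK293 cells were transfected in DMEM with 5% charcoal-stripped FBS, using a CMV-hGR plasmid and a luciferase reporter driven by 2×GRE plus the TK promoter. After overnight incubation, cells were replated and exposed to compound for 24 h, then lysed for luciferase readout.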"}},
  "note": "Active and inactive are the calls of the source. No cut-off for these calls is given here.",
  "data": [
    {"smiles": "CC/C(=C1\\c2ccccc2OCc2cccc(OC)c21)c1cccc(NS(C)(=O)=O)c1", "values": [
      {"measurement": "Ki", "setting": "[1]", "value": 6.1, "unit": "nM"},
      {"measurement": "ED50", "setting": "Rattus norvegicus [2]", "value": 2.8, "unit": "mg/kg"},
      {"measurement": "Activity", "setting": "Rattus norvegicus [3]", "value": "Active"},
      {"measurement": "IC50", "setting": "[4]", "value": 4.38, "unit": "nM"},
      {"measurement": "ED50", "setting": "Rattus norvegicus [5]", "value": 1.7, "unit": "mg/kg"},
      {"measurement": "bioavailability", "setting": "[6]", "value": 100, "unit": "%"},
      {"measurement": "AUC", "setting": "[7]", "value": 1490, "unit": "ng·h/mL"},
      {"measurement": "half-life", "setting": "[8]", "value": 1.4, "unit": "h"},
      {"measurement": "Efficacy", "setting": "[9]", "value": 53, "unit": "%"}
    ]},
    {"smiles": "CC/C(=C1/c2ccccc2COc2ccccc21)c1cccc(NS(C)(=O)=O)c1", "values": [
      {"measurement": "Ki", "setting": "[1]", "value": 0.967, "unit": "nM"},
      {"measurement": "IC50", "setting": "[4]", "value": 4.8, "unit": "nM"}
    ]},
    {"smiles": "C/C(=C1/c2ccccc2COc2ccccc21)c1cccc(NS(C)(=O)=O)c1", "values": [
      {"measurement": "Ki", "setting": "[1]", "value": 0.342, "unit": "nM"},
      {"measurement": "IC50", "setting": "[4]", "value": 9.32, "unit": "nM"}
    ]},
    {"smiles": "CS(=O)(=O)Nc1cccc(C=C2c3ccccc3CCc3ccccc32)c1", "values": [
      {"measurement": "Ki", "setting": "[1]", "value": 2.48, "unit": "nM"},
      {"measurement": "IC50", "setting": "[4]", "value": 75.9, "unit": "nM"}
    ]}
  ]
}
